Laboratory results from ChEMBL document CHEMBL1132359, “Thiazolothiazepine inhibitors of HIV-1 integrase” (J Med Chem, 1999).

How the values were obtained:
CCRF-CEM [1] = experiment: The compound was tested for inhibitory activity against HIV-1; format: functional, cell-based; conditions: Homo sapiens
[2] = molecular target: T1, Human immunodeficiency virus type 1 integrase (Human immunodeficiency virus 1, UniProt Q7ZJM1); experiment: Inhibition of the 3'-end joining activity of HIV-1 integrase
In short: (§1)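 Then 20 nM 5′-32P-labeled linear oligonucleotide substrate added and incubated a further 1 h. Products separated on denaturing 20% polyacrylamide/urea gel and quantified by phosphorimaging. IC50 read from a plot of percent inhibition versus concentration.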

[3] = molecular target: T1, Human immunodeficiency virus type 1 integrase; experiment: Inhibition of the 3'-processing activity of HIV-1 integrase; in short: as §1
CCRF-CEM [4] = experiment: Tested for cytotoxicity in CEM cells; format: functional; conditions: Homo sapiens
CCRF-CEM [5] = experiment: The compound was tested for cytotoxicity against HIV-1 infected CEM cells; format: functional; conditions: Homo sapiens
CCRF-CEM [6] = experiment: The compound was tested for inhibitory activity against HIV-1 infected CEM cells; format: functional, cell-based; conditions: Homo sapiens

T1 sequence (Q7ZJM1 whole entry): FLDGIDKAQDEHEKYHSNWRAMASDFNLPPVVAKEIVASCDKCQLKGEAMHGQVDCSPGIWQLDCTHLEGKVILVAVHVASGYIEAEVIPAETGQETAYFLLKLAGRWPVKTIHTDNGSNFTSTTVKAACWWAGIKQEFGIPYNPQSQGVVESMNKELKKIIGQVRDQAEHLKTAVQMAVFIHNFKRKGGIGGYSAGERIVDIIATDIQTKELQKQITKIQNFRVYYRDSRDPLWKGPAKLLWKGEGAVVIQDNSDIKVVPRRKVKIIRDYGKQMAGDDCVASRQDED

Structure (SMILES) | EC50 (CCRF-CEM [1]) | IC50 [2] | IC50 [3] | CC50 (CCRF-CEM [4]) | CC50 (CCRF-CEM [5]) | EC50 (CCRF-CEM [6])
COc1cc2c(cc1OC)C(=O)N1CCCC1CS2 (stereo unspecified) | > 200 µM | > 1000 µM | > 1000 µM | > 200 µM | – | –
O=C1Sc2ccccc2C(=O)N2COCC12 (stereo unspecified) | – | > 333 µM | > 333 µM | – | – | –
COc1ccc2c(c1)C(=O)N1C[S+]([O-])CC1C(=O)S2 (stereo unspecified) | – | 142 µM | 84.5 µM | – | – | –
Cc1ccc2c(c1)C(=O)N1CC[S+]([O-])C1C(=O)S2 (stereo unspecified) | > 100 µM | 590 µM | 590 µM | > 100 µM | – | –
COc1ccc2c(c1)C(=O)N1CSCC1C(=O)S2 (stereo unspecified) | > 200 µM | 155 µM | 155 µM | > 200 µM | – | –
O=C1Sc2cc3ccccc3cc2C(=O)N2CSCC12 (stereo unspecified) | 280 µM | 100 µM | 92 µM | > 316 µM | – | –
CC(=O)OC1Sc2ccccc2C(=O)N2CCCC12 (stereo unspecified) | > 200 µM | > 1000 µM | > 1000 µM | > 200 µM | – | –
O=C1Sc2ccccc2C(=O)N2CCSC12 (stereo unspecified) | – | 146 µM | 110 µM | – | > 200 µM | 107 µM
CN(C)Cc1ccc2n1Cc1ccccc1SC2c1ccc(F)cc1 (stereo unspecified) | – | > 1000 µM | > 1000 µM | – | – | –
COC1Sc2ccccc2C(=O)N2CCCC12 (stereo unspecified) | > 200 µM | > 1000 µM | > 1000 µM | > 200 µM | – | –
CN1CCN(Cc2ccc3n2Cc2ccccc2SC3c2ccccc2)CC1 (stereo unspecified) | – | > 1000 µM | > 1000 µM | – | – | –
O=C1Sc2ccc(Cl)cc2C(=O)N2CSCC12 (stereo unspecified) | > 100 µM | 160 µM | 158 µM | > 100 µM | – | –
CN1CCN(C2Sc3ccccc3C(=O)N3CCCC23)CC1 (stereo unspecified) | > 125 µM | > 1000 µM | > 1000 µM | > 125 µM | – | –
COc1cc2c(cc1OC)C(=O)N1CCCC1C(=O)S2 (stereo unspecified) | > 200 µM | > 1000 µM | > 1000 µM | > 200 µM | – | –
O=C1Sc2ccc(Br)cc2C(=O)N2CCSC12 (stereo unspecified) | – | 48 µM | 58 µM | – | – | –
O=C1Sc2ccccc2Cn2cccc21 | 146 µM | 300 µM | 590 µM | > 200 µM | – | –

Structure (SMILES) | EC50 (CCRF-CEM [1]) | IC50 [2] | IC50 [3] | CC50 (CCRF-CEM [4]) | CC50 (CCRF-CEM [5]) | EC50 (CCRF-CEM [6])
O=C1c2ccccc2SCC2CSC(c3ccccc3)N12 (stereo unspecified) | – | 376 µM | 372 µM | – | – | –
O=C1Sc2ccccc2C(=O)N2C[S+]([O-])CC12 (stereo unspecified) | – | 215 µM | 200 µM | – | – | –
Cc1ccc2c(c1)C(=O)N1CCSC1C(=O)S2 (stereo unspecified) | – | 55 µM | 64 µM | – | – | –
Cc1ccc2c(c1)C(=O)N1CSCC1C(=O)S2 (stereo unspecified) | – | 63 µM | 52 µM | 35 µM | – | –
O=C1Sc2ccccc2C(=O)N2CCCCC12 (stereo unspecified) | > 200 µM | 343 µM | 406 µM | > 200 µM | – | –
O=C1Sc2ccc(Cl)cc2C(=O)N2CCSC12 (stereo unspecified) | > 50 µM | 120 µM | 151 µM | > 50 µM | – | –
O=C1c2ccccc2SC(O)C2CCCN12 (stereo unspecified) | > 200 µM | > 1000 µM | > 1000 µM | > 200 µM | – | –
CCOC(=O)C1Sc2ccccc2Cn2cccc21 (stereo unspecified) | – | > 1000 µM | > 1000 µM | – | – | –
O=C1Sc2ccc(Cl)cc2C(=O)N2C[S+]([O-])CC12 (stereo unspecified) | – | 280 µM | 260 µM | – | – | –
O=C1Sc2ccccc2C(=O)N2CSCC12 (stereo unspecified) | > 200 µM | 227 µM | 208 µM | > 200 µM | – | –
O=C1c2ccccc2SC(O)(c2ccccc2)C2CCCN12 (stereo unspecified) | – | > 1000 µM | > 1000 µM | – | – | –
O=C1Sc2ccc(Br)cc2C(=O)N2CSCC12 (stereo unspecified) | > 200 µM | 74 µM | 87 µM | > 200 µM | – | –
O=C1Sc2cc([N+](=O)[O-])ccc2C(=O)N2CSCC12 (stereo unspecified) | > 50 µM | 100 µM | 90 µM | > 50 µM | – | –
O=C1Sc2cc3ccccc3cc2C(=O)N2CCSC12 (stereo unspecified) | 60 µM | 47 µM | 40 µM | > 316 µM | – | –
COc1cc2c(cc1OC)C(=O)N1CSCC1C(=O)S2 (stereo unspecified) | > 50 µM | 333 µM | 670 µM | > 50 µM | – | –
